Records with an inconclusive call do not appear. The source made the active and inactive calls.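 How the source made its calls: active means compounds that lower growth-factor-driven active Cdc42 or Rac1 at 10 micromolar by more than 15 percent; inactive means the rest, inconclusive results apart.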
Experiments:
Cdc42 = test: modulation of active Cdc42 and Rac1 in cells, profiling panel, Ras-related GTPase inhibitor project, cell lysate, ELISA, panel (AID 2375); conditions: NIH 3T3 cells, EGF-stimulated, PAK G-LISA active GTPase, stronger effect = lower value
Summary of the method: (§1)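 system = 3T3 lysates on PAK-coated wells | amount = equal cellular protein per well from snap-frozen lysates | reagent = EGF 10 ng/ml, with or without | dosing = compound at 1 and 10 µM | detection = colorimetric PAK-capture ELISA | evaluation = ng active GTPase per lysate, normalized to maximal EGF response | control set = EGF-stimulated and unstimulated lysates, GTPase standard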

Rac1 = test: as above; conditions: NIH 3T3 cells, EGF-stimulated, PAK G-LISA active GTPase, stronger effect = lower value
Summary of the method: as §1

SMILES | normalized active GTPase (Cdc42; active GTPase, at 1 µM) | normalized active GTPase (Rac1; active GTPase, at 1 µM) | normalized active GTPase (Cdc42; at 10 µM) | normalized active GTPase (Rac1; at 10 µM)
COc1ccc(C2CC(c3ccccc3)=NN2c2ccc(S(N)(=O)=O)cc2)cc1OC (centres undefined) | 0.87 |  | 0.856 (inactive) | 
COc1ccc(C2CC(c3cccc(OC)c3)=NN2c2ccc(S(N)(=O)=O)cc2)cc1 (centres undefined) | 0.442 |  | 1.25 (inactive) | 
NS(=O)(=O)c1ccc(N2N=C(c3ccccc3)CC2c2ccc(Br)cc2)cc1 (centres undefined) | 1.12 | 0.5 | 0.895 (inactive) | 0.47
COc1ccc(C2CC(c3ccccc3)=NN2c2ccc(S(N)(=O)=O)cc2)cc1 (centres undefined) | 0.923 | 0.724 | 0.626 | 0.612

Continued, in another order:

normalized active GTPase (Cdc42; active GTPase, at 1 µM) | normalized active GTPase (Rac1; active GTPase, at 1 µM) | SMILES | normalized active GTPase (Cdc42; at 10 µM) | normalized active GTPase (Rac1; at 10 µM)
0.994 | 0.782 | Cc1ccc(C2CC(c3ccccc3)=NN2c2ccc(S(N)(=O)=O)cc2)cc1 (centres undefined) | 0.667 | 0.941 (inactive)
0.764 | 0.556 | NS(=O)(=O)c1ccc(N2N=C(c3ccccc3)CC2c2cccc(Br)c2)cc1 (centres undefined) | 1.4 (inactive) | 0.691
0.979 | 1.09 | Cc1cccc(C2CC(c3ccccc3)=NN2c2ccc(S(N)(=O)=O)cc2)c1 (centres undefined) | 0.726 | 0.932 (inactive)
